Assay results taken from ChEMBL document CHEMBL1153742, “Cytotoxic constituents of the lichen Diploicia canescens” (J Nat Prod, 2009).

How the values were obtained:
Assay type in all cases: functional, cell-based
B16 [1] = experiment: Cytotoxicity against mouse B16 cells after 72 hrs by MTT assay; conditions: B16, 72 h
How it was run: (§1)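 B16 melanoma cells were seeded at 15 000 cells/mL in RPMI 1640 with 5% FCS, and after 5 h the medium was switched to RPMI with 1% FCS. Serial dilutions from 0.25 to 100 µM were added on days 1, 2 and 3. Cells were incubated at 37 °C in 10% CO2 for 72 h, and viability was read by MTT on day 4. Each concentration ran in triplicate wells, and each experiment was repeated at least three times.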

HaCaT = experiment: Cytotoxicity against human HaCaT cells after 72 hrs by MTT assay
How it was run: as §1, with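 “HaCaT keratinocytes” for “B16 melanoma cells”, “25” for “15”, “DMEM” for “RPMI 1640”, “10%” for “5%”, “reduced-serum DMEM.” for “RPMI with 1% FCS.”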

B16 [2] = experiment: Cytotoxicity against mouse B16 cells after 48 hrs by MTT assay; conditions: B16, 48 h
How it was run: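 Mouse B16 melanoma cells were seeded at 30 000 cells/mL in RPMI 1640 with 10% FCS on day 0. Compound dilutions were added on day 1. Cells were incubated at 37 °C under 10% CO2, and growth and viability were read by MTT after 48 h. IC50 was derived from at least three independent experiments, with three wells per concentration.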

SMILES	IC50 (B16 [1])	IC50 (HaCaT)	IC50 (B16 [2])
COc1cc2c(c(C)c1Cl)Oc1cc(OC)c(Cl)c(C)c1C(=O)O2 [SCENSIDIN]	400 nM	6100 nM	–
COC(=O)[C@@]12Oc3ccc(-c4ccc5c(c4O)C(O)C4=C(O)C[C@H](C)[C@@H](O)[C@]4(C(=O)OC)O5)c(O)c3C(=O)C1=C(O)C[C@H](C)[C@H]2O (some centres undefined) [SECALONIC ACID D]	–	3700 nM	280 nM
COc1c(Cl)c(C)c2c(c1Cl)OC(=O)c1c(cc(O)c(Cl)c1C)O2 [DECHLORODEPLOICIN]	1700 nM	4300 nM	–
COc1c(Cl)c(C)c2c(c1Cl)OC(=O)c1c(C)c(Cl)c(O)c(Cl)c1O2 [DIPLOICIN]	4000 nM	> 10000 nM	–
COC(=O)c1c(Oc2c(C)c(Cl)c(OC)c(Cl)c2O)cc(OC)c(Cl)c1C [BUELLIN]	250 nM	> 10000 nM	–
COc1cc([C@@H]2c3cc4c(cc3[C@@H](O[C@@H]3O[C@@H]5CO[C@@H](C)O[C@H]5[C@H](O)[C@H]3O)[C@H]3COC(=O)[C@H]23)OCO4)cc(OC)c1O [ETOPOSIDE]	280 nM	550 nM	–
COC(=O)[C@@]12Oc3ccc(-c4ccc5c(c4O)C(=O)C4=C(O)C[C@H](C)[C@H](O)[C@]4(C(=O)OC)O5)c(O)c3C(=O)C1=C(O)C[C@H](C)[C@@H]2O [SECALONIC ACID B]	–	> 10000 nM	2800 nM
